bCat nuc transl: beta-catenin nuclear translocation modulation. AID 1665. nuclear translocation activity, % at 5 µM. HeLa beta-catenin nuclear translocation, immunofluorescence imaging. 190,000 compounds, 0.3% hits;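 active = nuclear translocation activity above 50% at 5 µM, with a well cell count of 50 or more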;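 note: per-cell ratio of nuclear to cytoplasmic median beta-catenin stain intensity; plate controls were DMSO negative control for no effect and GSK-3 inhibitor IX positive control for full effect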
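Technique: fluorescence imaging of beta-catenin antibody stain plus DAPI / Material: human HeLa cell line / Incubation: compound treatment 24 h, 37°C, 5% CO2 / Read-out basis: % activation of per-cell nuclear versus cytoplasmic median beta-catenin signal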
CHOP inh: inhibitors of CHOP induction in ER stress response; CHO-K1 CHOP-promoter luciferase, tunicamycin-induced, 15-18 h; inhibition, % at 10 µM; 220,000 compounds, 3.8% hits;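 active = compounds that reduced the stress-induced luciferase reporter signal by more than about 70% of percent inhibition, limit read from the data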;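 note: 0% = tunicamycin plus vehicle and 100% = wells without tunicamycin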
Autophagy mod: autophagy modulation, high-content screen; MEF GFP-LC3 puncta imaging; test concentration mostly 10 µM; calls only at 10 µM (by protocol); 190,000 compounds, 0.98% hits; AID 463193;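 active = percentage of spot-positive cells more than 3 SD above its plate mean, without a fluorescence outlier flag or 80% toxicity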;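 note: spot-positive cell cutoff set from DMSO-treated cells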
MT stabilizer: microtubule stabilizers in HeLa cells; 200,000 compounds, 0.83% hits; % tubulin-high responders, % at 10 µM; HeLa tubulin immunostaining HCS, 24 h; share of cells brighter than vehicle mean+2SD;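 active = plate Z-score above 3 for both tubulin-high and condensed-nucleus cell shares, with cell loss under 80%, at 10 µM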;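 note: anti alpha tubulin signal scored within the nucleus-defined area of each cell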
Dynein transport: dynein cargo transport inhibition; 3617.4 mouse cells, GR-EGFP nuclear translocation imaging; test concentration mostly 20 µM; stimulated with dexamethasone, 1 µM; stronger effect = lower value; z-score, hits read low; 220,000 compounds, 0.47% hits; AID 1381;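 active = plate z-score of nuclear minus cytoplasmic receptor signal below a set negative limit, without overly bright fluorescence or cell loss, cut at about -3.5 in these data, passing the limit was not always enough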;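 note: z-score of nuclear minus cytoplasmic ring GR-EGFP intensity difference per well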
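medium = tetracycline-free induction medium containing charcoal-stripped FBS | also added = 1.0 µM final dexamethasone stimulus | schedule = 48 h induction, 1 h compound, 30 min dex at 37 °C | technique = fixed, Hoechst-stained cells imaged at 10x for EGFP | measure = GR-EGFP nuclear translocation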
Lmaj promast: Leishmania major promastigote growth inhibition; Leishmania major promastigotes, resazurin fluorescence viability; inhibition, % at 10 µM; 200,000 compounds, 9% hits; in the data active = inhibition above about 50%;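 note: promastigotes grown with compound for 44 hours at 28 °C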
Starred values were filed as active, the others as inactive; i = inactive; . = no result given; + = active, no number. Shown are actives, neighbours in structure and some others; about 12% of the full set was active somewhere.

SMILES	bCat nuc transl	CHOP inh	Autophagy mod	MT stabilizer	Dynein transport	Lmaj promast
S=c1[nH]nc(-c2cccc(Cl)c2)n1Cc1ccccc1	-0.6	25.7	i	6.7	-0.331	-9.9
S=c1[nH]nc(C2CCCCC2)o1	-1.1	6.9	i	1.6	1.18	-6.2
Cc1sc2nc(SCc3nc(-c4ccccc4)no3)n(-c3ccccc3)c(=O)c2c1C	0.3	-0.9	i	1.7	.	3.2
COC(=O)c1ccc(COc2ccc(/C=N/Nc3cccc(C(=O)O)c3)cc2)cc1	1.2	-12.8	.	.	-0.149	.
CCCCn1c(NC(=O)c2ccco2)c(S(=O)(=O)c2ccc(C)cc2)c2nc3ccccc3nc21	-1.7	21.4	i	2.7	0.827	-6.3
CSc1cccc(NS(=O)(=O)c2ccc3c(c2)oc(=O)n3C)c1	.	6.4	i	3.7	-0.0809	-1.1
O=C(Nc1nc(-c2ccc3c(c2)OCCO3)cs1)c1ccc(S(=O)(=O)N2CCCCC2)cc1	1.5	.	i	1.8	3.39	85.5*
CCc1ccc(NC(=S)N(CCCN2CCOCC2)Cc2ccccn2)cc1	-2.0	-15.2	i	2.5	0.585	68.1*
CCC1CSC(Nc2ccc(C(=O)/C=C/c3ccc(OC)c(OC)c3)cc2)=N1 (centres undefined)	11.3	13.5	i	8.1	-0.922	96.3*
Cc1ccc(Nc2cc(=O)oc3ccccc23)c(C)c1	0.9	16.9	i	26.8*	-0.364	8.9
CCCNCC1C(Oc2ccc(Cl)cc2Cl)C(=O)N1c1cccc(C)c1C (centres undefined)	0.1	-2.3	+	2.7	-0.466	71.7*
CCOC(=O)c1c(CSC(=N)N)n(-c2ccc(Br)cc2)c2cc(Br)c(OC(C)=O)cc12	9.8	109.8*	i	22.2	-2.16	87.6*
CN(C)c1ccc(/C=N/NC(=O)c2sccc2-n2cccc2)cc1	-1.6	7.3	i	3.0	-0.118	23.1
CC(C)CCn1nnnc1C(c1ccc(F)cc1)N1CCN(C(=O)c2ccco2)CC1 (centres undefined)	-0.5	-24.0	i	1.9	0.193	55.0*
CC1(C(=O)O)CCC(C(=O)N2CCOCC2)C1(C)C (centres undefined)	-0.9	-18.1	i	4.3	0.172	-1.4
CCCCOc1ccc(/C=C/C(=O)Nc2ccc([N+](=O)[O-])cc2C)cc1	0.3	79.6*	i	2.6	0.386	-6.7
Cc1cc(-c2n[nH]c(=S)n2/N=C/c2cc([N+](=O)[O-])ccc2Cl)n[nH]1	0.4	28.1	i	2.7	0.843	84.4*
Nc1ccccc1S(=O)(=O)NC1=NCCCCC1	-0.8	5.1	i	1.7	2.36	5.7
Cc1ccc(C2C3=C(CCCC3=O)N=C3c4ccccc4C(=O)C32)cc1 (centres undefined)	-2.1	28.5	i	3.9	-0.0176	66.7*
Cn1c(=O)c2c(nc(Cl)n2CC(=O)N2CCCCC2)n(C)c1=O	-0.6	-3.0	i	3.7	0.812	12.3
Cc1cccc(N=c2c([N+](=O)[O-])nn(-c3ccc(Cl)cc3)n2O)c1	-1.0	32.9	i	0.1	-0.932	78.5*
CCOc1ccc(OCC)c(NC(=O)c2[nH]c(C)c(C(C)=O)c2C)c1	0.4	24.9	i	2.5	-0.574	-3.8
CCNC(=O)NC(=O)CSc1ccccc1F	.	23.1	i	4.3	0.141	0.0
COc1ccc(C/C(C)=N/NC(=O)c2cccnc2)cc1	-1.5	-11.7	i	2.3	-1.17	-11.3
O=c1c2ccc(Cl)cc2nc(-c2cccc(C(F)(F)F)c2)n1O	4.1	73.6*	i	1.4	-0.158	98.5*
SMILES	bCat nuc transl	CHOP inh	Autophagy mod	MT stabilizer	Dynein transport	Lmaj promast
Oc1[nH]c2ccccc2c1N=Nc1nc(Nc2ccccc2)nc(N2CCOCC2)n1	-0.4	18.6	.	.	-0.69	.
CC(C)(C)C(C(Oc1ccc(Cl)cc1)n1cncn1)n1nnnc1C(c1cccc(Cl)c1)N1CCCCC1 (centres undefined)	-6.6	38.8	i	3.8	3.3	65.1*
CSCCC(NC(=O)COc1cccc2ccccc12)C(=O)O (centres undefined)	-1.0	0.3	.	.	0.343	.
COc1ccc(C(CCNCc2ccccc2)c2ccc(F)cc2)cc1 (centres undefined)	0.7	20.2	i	3.2	-0.982	98.9*
Cc1cc(C(=O)COc2cccnc2[N+](=O)[O-])c(C)n1-c1ccccc1	0.5	75.2*	i	3.1	0.501	50.6*
O=c1[nH]c(=S)[nH]c2sccc12	3.2	26.3	i	2.4	-0.243	-12.7
CCOc1cc(/C=N/OC(C)=O)ccc1OCc1ccccc1	-0.6	3.2	i	5.0	-0.509	6.6
CCn1c2ccccc2c2cc(NC(=O)COC(=O)c3cccc(S(=O)(=O)NC)c3)ccc21	2.7	-14.2	i	4.2	0.454	65.6*
COC(=O)c1cc(NC(=O)c2c(Cl)nc3sccn23)cc(C(=O)OC)c1	5.7	76.0*	i	2.1	0.0238	0.3
COc1ccc(OCCNC2CCCC2)cc1	-2.5	34.7	i	1.9	-1.06	61.4*
Cc1noc(C)c1CSc1nnc2c(C)cc3ccccc3n12	.	.	i	16.4	0.202	8.9
Brc1ccccc1OCCCN1CCCCCC1	2.2	7.4	i	3.7	-0.0231	90.4*
O=S(=O)(c1cccs1)N1CCC(CO)(Cc2ccc(Cl)cc2)CC1	-1.7	-6.1	i	1.2	0.336	6.9
CCOC(=O)c1[nH]c2c(c1C)C(=O)CC(c1ccco1)C2 (centres undefined)	117.9*	.	i	7.0	-0.221	6.4
Cc1cc(C)cc(N=c2c([N+](=O)[O-])nn(-c3cccc(Cl)c3)n2O)c1	.	45.5	+	3.1	-0.26	42.1
COc1ccc(F)cc1C(=O)C1CCCN(Cc2ccc(Oc3ncccn3)cc2)C1 (centres undefined)	1.0	-16.2	i	3.3	0.474	20.6
Cn1c(CN2CCN(c3cccc(Cl)c3)CC2)nc2ccccc21	2.8	34.0	i	4.6	0.635	67.7*
COc1ccc(/C=N/Nc2nc(Nc3ccccc3)nc(N3CCCCC3)n2)c(OC)c1	-2.4	0.2	i	2.5	-0.632	99.5*
CCN(CC)S(=O)(=O)c1ccc(OC)c(NC(=O)CSc2ccccc2)c1	2.1	18.5	i	1.2	-0.214	99.3*
CCc1c(C)nc(Nc2nc(C)c3ccc(OC)cc3n2)[nH]c1=O	.	0.2	i	0.8	0.807	94.1*
COc1ccc(NCC(=O)N/N=C/c2c(C)nn(Cc3ccccc3)c2Cl)cc1	1.8	23.2	i	4.1	-0.426	1.6
